Source: PubChem
rCAG binder – binds r(CAG) RNA repeats; r(CAG) RNA repeat, TO-PRO-1 dye displacement fluorescence; AID 651821; inhibition, % at 3 µM; hit rate 1.3% among 370,000;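 active = inhibition above the plate cutoff, the mean of all test compounds on that plate plus 3 SD, cut at about 35% in these data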;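 note: higher means more dye released from RNA so lower well fluorescence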
NadD inh – inhibitors of Staphylococcus aureus NadD. hit rate 0.78% among 360,000. inhibition, % at 20 µM. AID 602399. purified NadD enzyme, colorimetric absorbance read-out; in the data active = inhibition above about 26%
Scp-1 inhibitor – blocks human Scp-1 phosphatase activity. hit rate 0.88% among 340,000. Q9GZU7. inhibition, % at 20 µM. Recombinant Scp1, phosphopeptide, malachite green phosphate absorbance;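 active = inhibition above about 50% at 20 µM, limit read from the data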
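Assay system: SCP-1 catalytic fragment, aa 76-261 | Buffer or medium: Tris acetate buffer pH 5.5 with MgCl2 and Tween-20 | Compound: One concentration, 20 µM, with 1.0% DMSO | Also added: Phospho 17-mer peptide substrate | Signal: Absorbance at 630 nm | Incubation: 45 min enzyme reaction at room temperature | Measure: % inhibition of SCP-1 phosphate liberation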
LMPTP inh – LMPTP (human) inhibition. P24666. recombinant LMPTP-A, OMFP fluorogenic substrate, fluorescence intensity. inhibition, % at 20 µM. hit rate 0.22% among 360,000;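 active = compounds that cut the enzyme signal by at least half of the control window in the single-dose screen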
Target sequence (P24666 whole entry, looked up): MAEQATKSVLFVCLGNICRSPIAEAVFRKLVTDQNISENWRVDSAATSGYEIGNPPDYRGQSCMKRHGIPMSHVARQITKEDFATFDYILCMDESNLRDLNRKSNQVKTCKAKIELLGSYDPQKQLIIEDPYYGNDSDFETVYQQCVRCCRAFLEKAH
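material = LMPTP-A | quantity = 0.625 nM enzyme | reagent = OMFP substrate, 400 µM final | buffer or medium = Bis-Tris pH 6.0, DTT, detergent | detection = endpoint fluorescence intensity from OMFP dephosphorylation | dosing = single 20 µM dose | read-out basis = % inhibition relative to no-enzyme and uninhibited control wells | control set = no-enzyme and uninhibited controls | timing = 50 min at room temperature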
STEP inh – inhibitors of human striatal-enriched phosphatase STEP | inhibition, % at 20 µM | AID 588621 | hit rate 0.25% among 360,000 | P54829 | recombinant STEP, OMFP fluorogenic substrate, fluorescence;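 active = inhibition at 20 µM, scaled per plate between control wells, above about 37%, limit read from the data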
Target sequence (P54829 whole entry, looked up): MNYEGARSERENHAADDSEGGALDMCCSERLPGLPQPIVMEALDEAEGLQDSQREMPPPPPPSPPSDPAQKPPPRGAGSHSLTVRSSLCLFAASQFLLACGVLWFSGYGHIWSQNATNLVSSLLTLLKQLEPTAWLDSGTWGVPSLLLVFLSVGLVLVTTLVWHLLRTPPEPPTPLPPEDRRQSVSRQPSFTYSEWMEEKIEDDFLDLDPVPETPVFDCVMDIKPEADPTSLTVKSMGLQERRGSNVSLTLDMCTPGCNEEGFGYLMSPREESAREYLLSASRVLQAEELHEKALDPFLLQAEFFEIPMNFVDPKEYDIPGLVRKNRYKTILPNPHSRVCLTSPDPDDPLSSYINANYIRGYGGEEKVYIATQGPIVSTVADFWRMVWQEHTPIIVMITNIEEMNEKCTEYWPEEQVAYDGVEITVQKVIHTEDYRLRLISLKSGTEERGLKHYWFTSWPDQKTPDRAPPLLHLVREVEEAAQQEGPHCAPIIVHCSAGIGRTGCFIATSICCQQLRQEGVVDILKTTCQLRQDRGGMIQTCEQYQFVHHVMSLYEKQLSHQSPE
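Test system: STEP tyrosine phosphatase / Reagent: OMFP at 25 µM / Doses: 20 µM, 1% DMSO / Read-out: percent inhibition scaled to no-enzyme and uninhibited-enzyme controls, plate-pattern corrected / Detection: FITC-channel fluorescence of OMFP product / Medium: Bis-Tris buffer pH 6.0, 2.5 mM DTT, 0.005% Tween 20 / Schedule: 20 min at room temperature, dark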
Scp-1 conf – confirmation of human Scp-1 phosphatase inhibitors; shares compounds with Scp-1 inhibitor; recombinant SCP-1 catalytic domain, phosphate release, malachite green absorbance; inhibition, % at 20 µM; hit rate 61% among 2,500
MG interference – interferes with malachite green readout, flagging false Scp-1 hits; shares compounds with Scp-1 inhibitor; Colorimetric interference counterscreen, malachite green absorbance 630 nm; apparent inhibition (interference), % at 20 µM; 2,500 tested, under 10 active; AID 540313;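 note: compounds added after enzyme reaction finished so only phosphate colour detection is probed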
Scp1 DSF – Scp-1 (human) binding by thermal shift | shares compounds with Scp-1 inhibitor | Recombinant SCP1, Sypro Orange thermal shift Tm | hit rate 25% among 1,500 | AID 540329 | thermal shift relative to vanadate control, % at 40 µM;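 active = substances whose mean melting-temperature shift, as a percentage of the reference inhibitor's shift, reaches about 5.3%, limit read from the data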
STEP inh conf – confirmation of human STEP phosphatase inhibitors; inhibition, % at 20 µM; shares compounds with STEP inh; recombinant STEP, OMFP fluorogenic substrate, fluorescence; hit rate 32% among 520; call rule not given here
NadD conf – NadD (S. aureus) inhibition, single concentration confirmation; inhibition, % at 20 µM; hit rate 13% among 2,000; purified S. aureus NadD, colorimetric enzyme assay; shares compounds with NadD inh; in the data active = inhibition mostly above about 42%, no sharp cut-off; inactive = mostly below about 42%
A number is an active result; 0 = inactive; - = not tested or not shown; + = active, no number. Compounds with a hit are over-represented: about 2.6% of the library has one in this group of screens.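 Rule for the calls, unless noted: active = inhibition of at least 30% at 20 µM; inactive = the rest.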

SMILES | rCAG binder | NadD inh | Scp-1 inhibitor | LMPTP inh | STEP inh | Scp-1 conf | MG interference | Scp1 DSF | NadD conf | others
Cn1cnnc1SC/C(O)=C(\C#N)c1nc2ccccc2[nH]1 | 0 | 0 | 0 | 0 | 0 | - | - | - | -
Cc1oc(-c2ccc(F)cc2)cc1-c1nn2c(-c3ccoc3C)nnc2s1 | 36.3 | 53.4 | 75.3 | 0 | 0 | 40.9 | 0 | 0 | 0
Cc1ccc(S(=O)(=O)c2cc3c(=O)n4ccccc4nc3n(Cc3ccco3)c2=N)cc1 | 0 | 43 | 66 | 0 | 0 | 0 | 0 | - | 0
Cc1cccc(N2CCN(C(=O)CCCCCn3c(=S)[nH]c4ccc(N5CCOCC5)cc4c3=O)CC2)c1C | 0 | 46 | 82 | 0 | 0 | 0 | 0 | - | 0
O=C(O)/C(=C\c1cn(-c2ccccc2)nc1-c1cccnc1)NC(=O)c1ccccc1 | 0 | 0 | 0 | 0 | 0 | - | - | - | -
Cc1ccc(NC(=O)c2cc(-c3ccco3)nc3ccccc23)cc1S(=O)(=O)N1CCOCC1 | 0 | 63 | 65 | 0 | 0 | 36 | 0 | 7.1 | 60
O=S1(=O)C=CCN1Cc1cn(Cc2ccc(C(F)(F)F)cc2)nn1 | 0 | - | - | - | - | - | - | - | -
Cc1cccc(OC(C)CCN2CCC(C(O)(c3ccccc3)c3ccccc3)CC2)c1 (stereo not drawn) | 0 | - | - | - | - | - | - | - | -
Cc1ccc2nc(/C(C#N)=C/c3ccc(-c4cccc([N+](=O)[O-])c4)o3)[nH]c2c1 | 0 | 32.0 | 90.2 | 0 | 93.6 | 73.0 | 0 | 11.3 | 0
COc1ccccc1C(=O)NC1CCCCN(Cc2ccc(Cl)cc2)C1=O (stereo not drawn) | 0 | - | - | - | - | - | - | - | -
C=CCn1c(=NC(=O)c2sc3ccccc3c2Cl)sc2cc(S(N)(=O)=O)ccc21 | - | 36 | 88 | 0 | 0 | 78 | 0 | 0 | 0
COC1=C[C@H](C(=O)N[C@H]2CCCC[C@@H]2NC(C)=O)[C@@]2(C)Cc3ccccc3[C@H]2CC1=O | 0 | - | - | - | - | - | - | - | -
O=C1NC(=Nc2ccc(Cl)cc2)/C(=C/c2ccco2)S1 | 0 | 37.3 | 93.1 | 0 | 60.6 | 80.2 | 0 | 7.8 | 0
Cc1ccc2nc(/C(C#N)=C\c3ccc(Oc4ccc(C(F)(F)F)cc4[N+](=O)[O-])cc3)[nH]c2c1 | 0 | 32.7 | 97.2 | 0 | 0 | 87.1 | 0 | 5.6 | 0
CC(=NNC(=S)N1CC2CCC(CC2)C1)c1cccc(C)n1 | 0 | 0 | 0 | 0 | 59 | - | - | - | - | STEP inh conf=+
O=C(NC(NC(=S)Nc1ccccc1Cl)C(Cl)(Cl)Cl)c1cccc(Cl)c1 (stereo not drawn) | 0 | 0 | 0 | 0 | 0 | - | - | - | -
c1ccc(-c2cc(-c3nn4c(-c5ccco5)nnc4s3)c3ccccc3n2)cc1 | - | 47 | 92 | 0 | 0 | 43 | 0 | 7.3 | 0
O=C(NC1CC1)C1CCN(S(=O)(=O)c2cc([N+](=O)[O-])ccc2Cl)CC1 | 0 | 52 | 76 | 0 | 0 | 69 | 0 | 11 | 0
CN(C)C(CNC(=O)c1cc(-c2ccco2)nc2ccccc12)c1ccccc1 (stereo not drawn) | 0 | 59 | 70 | 0 | 0 | 55 | 0 | 13 | 59
O=C(N/N=C/C=C\c1ccccc1[N+](=O)[O-])c1cc(-c2ccc3ccccc3c2)n[nH]1 | 0 | 42.5 | 95.6 | 0 | 0 | 86.5 | 0 | 0 | 26.9
CN1CCCN(C(=O)CN2C(=O)CC(C)(C)S(=O)(=O)c3ccccc32)CC1 | 0 | - | - | - | - | - | - | - | -
COc1cccc(N2[C@@H](CC(=O)O)c3cc(C(F)(F)F)ccc3S2(=O)=O)c1 | 0 | 48.8 | 104.5 | 0 | 0 | 69.2 | 0 | 0 | 51.5
O=C(N/N=C/c1cn(-c2cccs2)nc1-c1ccccc1)c1ccccc1Br | 0 | 0 | 0 | 0 | 0 | - | - | - | -
COc1ccc(-n2c(SCC(=O)Nc3nccs3)nnc2-c2ccoc2C)cc1 | 0 | 0 | 0 | 0 | 0 | - | - | - | -
O=[N+]([O-])c1ccc(/C=N/Nc2nc(-c3ccccc3)c3cc(Br)ccc3n2)o1 | 0 | 41.4 | 101.4 | 60.1 | 0 | 76.4 | 0 | 0 | 0
SMILES | rCAG binder | NadD inh | Scp-1 inhibitor | LMPTP inh | STEP inh | Scp-1 conf | MG interference | Scp1 DSF | NadD conf | others
O=C(Nc1ccccc1C(F)(F)F)NC1(C(=O)N2CCOCC2)CCCCC1 | 72 | 31 | 75 | 61 | 0 | 55 | 0 | 12 | 0
COc1ccc2nc(NC(=O)c3ccc(-n4nc(C)cc4C)cc3)sc2c1 | 0 | 0 | 0 | 0 | 0 | - | - | - | -
CSc1ccc(NC(=O)CSc2nc3[nH]c(=O)cc(O)c3s2)cc1 | 56 | 54 | 71 | 0 | 0 | 40 | 0 | 14 | 0
Cc1sc2ncnc(SCc3ccc(C(=O)O)cc3)c2c1C | 0 | 0 | 0 | 0 | 0 | - | - | - | -
CCCCc1ccc(-c2csc(/C(C#N)=C\c3ccc(C)o3)n2)cc1 | 0 | 0 | 0 | 0 | 0 | - | - | - | -
O=C(C1CCCN(S(=O)(=O)c2ccc(F)cc2)C1)N1CCN(Cc2ccccc2)CC1 (stereo not drawn) | 0 | - | - | - | - | - | - | - | -
Cc1csc(NC(=O)c2cccs2)n1 | 0 | 0 | 0 | 0 | 0 | - | - | - | -
COC(=O)c1c(NC(=O)COC(=O)c2ccc(NC(=O)CC#N)cc2)sc2c1CCCCC2 | 0 | 82 | 76 | 74 | 0 | 71 | 0 | 14 | 0
O=C(Nc1cccc(C(F)(F)F)c1)c1cccc(NS(=O)(=O)c2ccc(Br)c(C(=O)O)c2)c1 | 0 | 0 | 0 | 0 | 0 | - | - | - | -
CCCCCC(=O)Nc1nc(C)c(-c2csc(Nc3cc(Cl)ccc3C)n2)s1 | 0 | 0 | 0 | 0 | 0 | - | - | - | -
C[C@@H]1CN([C@H](C)CO)C(=O)c2cc(NC(=O)c3ccncc3)ccc2O[C@@H]1CN(C)C(=O)Nc1ccccc1 | 0 | 61 | 94 | 0 | 0 | 61 | 0 | 0 | 47
Cc1noc(C)c1NC(=O)N(C)C[C@@H]1Oc2c(NC(=O)c3ccncc3)cccc2C(=O)N([C@H](C)CO)C[C@@H]1C | 0 | 36 | 94 | 0 | 0 | 66 | 0 | 0 | 57
O=C(O)C1C2C=CC(C2)C1C(=O)N1CCc2ccccc21 (stereo not drawn) | 0 | 0 | 0 | 0 | 0 | - | - | - | -
Cc1cc(C(=O)N/N=C/c2ccc(-c3ccc([N+](=O)[O-])cc3Cl)o2)n[nH]1 | 0 | 39.8 | 56.4 | 69.4 | 93.6 | 68.5 | 0 | 8.7 | 0 | STEP inh conf=34.0
